{
  "source": "paper PMC3712287",
  "about": "(Journal of neuroimmunology, 2010)",
  "key": {"[1]": {"test_system": "FcεRI expression by LAD2 mast cells", "experiment": "FcεRI surface expression by flow cytometry, LAD2 mast cells", "assay_type": "cell-based, human", "details": "for Effect of antagonist on SP-mediated downregulation of FcεRI: LAD2, antagonist 0.1 μM 30 min pretreatment"}, "[2]": {"test_system": "CysLT production by LAD2 mast cells", "experiment": "ELISA for CysLT production", "assay_type": "cell-based, human", "details": "for Effect of SP on CysLT production: LAD2, SP 10 μg/ml, anti-IgE 3 h"}, "[3]": {"test_system": "IgE binding by LAD2 mast cells", "experiment": "Cell surface IgE binding by flow cytometry", "assay_type": "cell-based, human", "details": "SP 24 h, sensitized with IgE 1-100 ng/ml 30 min, anti-IgE FITC, n=5", "how_it_was_run": "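LAD2 human mast cells (StemPro-34 SFM, 10 ng/ml SCF) were incubated 24 h with SP, then sensitized for 30 min with IgE at 1-100 ng/ml. Bound IgE was stained with anti-IgE-FITC (5 μg/ml) for 30 min on ice and read by flow cytometry as MFI.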"}, "[4]": {"test_system": "FcεRI α, β and γ subunit mRNA in LAD2 mast cells", "experiment": "Quantitative real-time PCR of FcεRI α, β and γ subunit mRNA", "assay_type": "cell-based, human", "details": "LAD2, 1 μg/ml SP, after at least 8 h of incubation, vs untreated control, n=3", "how_it_was_run": "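LAD2 cells received 1 μg/ml SP or PBS for varying times. Total RNA was column-isolated, and 5 μg was reverse-transcribed with random hexamers. Real-time PCR used 50 ng cDNA per reaction, run in triplicate for 40 cycles. Subunit mRNA was normalized to GAPDH and expressed as percent of PBS-treated cells at each time point. n=3.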"}, "LAD2 mast cells [5]": {"test_system": "LAD2 mast cells", "experiment": "Degranulation assay", "assay_type": "cell-based, human"}, "LAD2 mast cells [6]": {"test_system": "LAD2 mast cells", "details": "ref Kulka et al., 2008; cited from earlier work"}, "mast cell tryptase": {"test_system": "mast cell tryptase", "experiment": "Tryptase activity assay", "assay_type": "biochemical, human", "details": "supernatants of SP-activated LAD2, BAPNA substrate, n=3", "how_it_was_run": "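Washed LAD2 cells were left untreated or activated with SP (1 μg/ml) for 3 h. Cell-free supernatants were exposed to SBTI for 30 min, then mixed with 0.8 mM BAPNA solution in 0.1 M Tris/1 M glycerol, pH 7.8, and incubated 4 h at 37 °C. Nitroaniline was read at 410 nm. Activity was expressed relative to supernatants from SP-stimulated cells without inhibitor. n=3.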"}},
  "note": "Entries after “also recorded” stand apart in the source; their conditions may differ. Where two headings read alike, the source gives them in different places.",
  "data": [
    {"molecule": "SP(4–11) [SP(4–11) [D-Pro4 D-Trp7.9]]", "values": [
      {"measurement": "Concentration that blocked the SP-mediated downregulation of FcεRI expression", "setting": "[1]; LAD2, 30 min pretreatment, then 1 μg/ml SP 24 h", "value": 0.1, "unit": "µM"},
      {"measurement": "Effect of antagonist on SP-mediated downregulation of FcεRI", "setting": "[1]; then 1 μg/ml SP 24 h", "value": "blocked SP-mediated downregulation of FcεRI expression"},
      {"measurement": "Concentration at which SP(4–11) abrogated the SP effect on FcεRI expression", "setting": "[1]; discussion statement", "value": 1, "unit": "µg/mL"}
    ]},
    {"molecule": "Pertussis toxin", "values": [
      {"measurement": "Effect on SP-mediated downregulation of FcεRI", "setting": "[1]; Pertussis toxin pretreatment 2 h, then 1 μg/ml SP 24 h, n=3", "value": "selectively blocked SP-mediated downregulation of FcεRI"}
    ]},
    {"molecule": "vasoactive intestinal peptide [VIP]", "values": [
      {"measurement": "Effect on mast cell viability", "setting": "human mast cells", "value": "no effect on mast cell viability"}
    ]},
    {"molecule": "substance P [SP]", "values": [
      {"measurement": "Effect of SP on CysLT production", "setting": "[2]; sensitized with 50 ng/ml IgE", "value": "significantly inhibited CysLT production"},
      {"measurement": "Effect of SP on CysLT production", "setting": "[2]; sensitized with 100 ng/ml IgE", "value": "did not significantly affect CysLT production"},
      {"measurement": "Effect of SP pretreatment on IgE/anti-IgE-induced CysLT production", "setting": "[2]; LAD2, SP 24 h, sensitized with IgE, activated with anti-IgE 3 h, ELISA, n=3", "value": "significantly less CysLT"},
      {"measurement": "Direct activation of CysLT production", "setting": "[2]; mast cells, SP alone", "value": "does not activate mast cells to produce cysteinyl leukotrienes"},
      {"measurement": "IgE binding of SP-treated LAD2 vs untreated controls", "setting": "[3]", "value": "bound less IgE"},
      {"measurement": "Effect on mast cell viability", "setting": "human mast cells", "value": "no effect on mast cell viability"},
      {"measurement": "Lowest SP concentration leading to clear down-regulation of FcεRI", "setting": "[1]; LAD2 (discussion statement)", "value": 1, "unit": "µM"},
      {"measurement": "Time within which SP reduced IgE receptors", "setting": "[1]; LAD2 (discussion statement)", "value": "≤ 30", "unit": "min"},
      {"measurement": "Downregulation of FcεRI expression", "setting": "[1]; LAD2, 1 μg/ml SP, 24 h", "value": "approximately 30%"},
      {"measurement": "Reduction of FcεRI expression", "setting": "[1]; LAD2, 10 μg/ml SP (highest concentration tested), 24 h", "value": "~70", "unit": "%"},
      {"measurement": "Reduction in FcεRI protein expression compared to untreated cells", "setting": "[1]; LAD2, 10 μg/ml SP, 2 h", "value": 50, "unit": "%"},
      {"measurement": "IC50 of SP for downregulation of FcεRI surface expression", "setting": "[1]; LAD2, in the absence of IgE, SP 24 h, flow cytometry, n=3", "value": 5.2, "unit": "µg/mL"},
      {"measurement": "Effect on expression of FcεRI α, β and γ subunit mRNA", "setting": "[4]", "value": "significantly inhibited"}
    ]},
    {"molecule": "O=C(O)CN(CCN(CC(=O)O)CC(=O)O)CC(=O)O", "note": "[EDTA]", "values": [
      {"measurement": "Effect on SP-induced degranulation", "setting": "LAD2 mast cells [5]", "value": "blocked SP-induced degranulation"},
      {"measurement": "Effect on SP-mediated downregulation of FcεRI", "setting": "[1]", "value": "blocked the SP-mediated downregulation of FcεRI"}
    ]},
    {"molecule": "spantide I", "values": [
      {"measurement": "Effect of antagonist on SP-mediated downregulation of FcεRI", "setting": "[1]; then 1 μg/ml SP 24 h", "value": "did not have any effect"},
      {"measurement": "Effect on SP-mediated degranulation in mast cells", "setting": "LAD2 mast cells [6]", "value": "fails to inhibit SP-mediated degranulation"}
    ]},
    {"molecule": "soybean trypsin inhibitor (protein, UniProt P01070 25-205, looked up) Trypsin inhibitor A: DFVLDNEGNPLENGGTYYILSDITAFGGIRAAPTGNERCPLTVVQSRNELDKGIGTIISSPYRIRFIAEGHPLSLKFDSFAVIMLCVGIPTEWSVVEDLPEGPAVKIGENKDAMDGWFRLERVSDDEFNNYKLVFCPQQAEDDKCGDIGISIDHDDGTRRLVVSKNKPLVVQFQKLDKESL", "values": [
      {"measurement": "Effect on SP-induced degranulation", "setting": "LAD2 mast cells [5]; LAD2, pretreatment before activation with SP, β-hexosaminidase release", "value": "did not affect LAD2 cell degranulation"},
      {"measurement": "Effect on SP-mediated downregulation of FcεRI", "setting": "[1]; LAD2, 100 μg/ml SBTI five minutes prior to 1 or 10 μg/ml SP, 24 h", "value": "did not affect SP-mediated downregulation of FcεRI"},
      {"measurement": "Effect on activity of tryptase released by SP activation", "setting": "mast cell tryptase", "value": "able to block the activity of tryptase; also recorded: completely blocked the proteolytic activity of tryptase"}
    ]}
  ]
}
